Data set [1] has as its system MDA-MB-435. As to the kind of experiment: Cytotoxicity against human MDA-MB-435 cells. It is filed as functional, cell-based.
The subject of data set [2] is Leishmania chagasi. As to the kind of experiment: Antileishmanial activity against Leishmania chagasi promastigotes infected in hamster after 48 hrs by MTT assay. It is filed as functional, organism-based. The essentials: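 Promastigotes maintained in M-199 with 10% calf serum and 0.25% hemin at 24 °C, seeded at 1 × 10^6 cells/well. Incubated with 0.488–500 µg/mL for 48 h at 24 °C, pentamidine as standard. Viability by MTT at 570 nm.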

Data set [3] is described as follows: Antiinflammatory activity in rat neonatal brain microglia cells assessed as phorbol 12-myristate 13-acetate-stimulated thromboxane B2 release. Type of data set: functional, cell-based. The procedure, abridged:
(§1)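 Rat neonatal brain microglia, 2 × 10^5 cells per well, primed with E. coli LPS (0.3 ng/mL) for 17 h at 35.9 °C in 5% CO2. Cells were washed with HBSS, exposed to compounds (0.1–10 µM) or DMSO vehicle for 15 min, then stimulated with PMA (1 µM) for 70 min. O2-, TXB2 and LDH release were measured, duplicates, two independent experiments. IC50 for O2- and TXB2. LDH50 is the concentration giving 50% of the LDH release seen with 0.1% Triton X-100.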

A short description of data set [4]: Antiinflammatory activity in rat neonatal brain microglia cells assessed as phorbol 12-myristate 13-acetate-stimulated superoxide release. It is filed as functional, cell-based. The procedure, abridged: as §1
Data set [5] concerns HCT-8. Put plainly: Cytotoxicity against human HCT8 cells. It is filed as functional, cell-based.
The subject of data set [6] is SF-295. Put plainly: Cytotoxicity against human SF295 cells. It is filed as functional, cell-based.
For data set [7], the system named is HL-60. Put plainly: Cytotoxicity against human HL60 cells. Type of data set: functional, cell-based.
A short description of data set [8]: Antiinflammatory activity in rat neonatal brain microglia cells assessed as drug level causing 50% LDH release. It is filed as functional, cell-based. The procedure, abridged: as §1
Data set [9] in a line: Toxicity in BALB/c mouse erythrocytes assessed as hemolysis at 6.25 ug/ml after 2 hrs. Type of data set: cell-based, Erythrocyte. The settings on record: read-out: Activity. The essentials: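 A 3% suspension of BALB/c mouse erythrocytes incubated with compounds for 2 h at 25 °C. Supernatant absorbance read at 550 nm.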
The nature of data set [10]: Cytotoxicity against human macrophages after 48 hrs by MTT assay. Type of data set: cell-based, Macrophage.
The subject of data set [11] is Leishmania chagasi. As to the kind of experiment: Antileishmanial activity against Leishmania chagasi intracellular amastigotes infected in hamster macrophages after 48 hrs […]. Type of data set: functional, organism-based. The essentials: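 Intracellular amastigotes tested in infected macrophages, with pentavalent antimony as standard. Amastigotes were obtained from hamster spleens 60–70 days postinfection. Parasite burden was scored as the mean number of amastigotes per macrophage over 500 cells. Result expressed as IC50.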

For data set [12], the system named is Trypanosoma cruzi. As to the kind of experiment: Antitrypanosomal activity against Trypanosoma cruzi Y infected in […] LLC-MK2 cells after 24 hrs by MTT assay. The note with it: LLC-MK2, 24 h. It is filed as functional, organism-based. The essentials:
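Free trypomastigotes (Y strain) from LLC-MK2 cultures, seeded at 1 × 10^6 cells/well. Incubated up to 100 µg/mL for 24 h at 37 °C in 5% CO2, benznidazole as standard. Viability by MTT conversion, formazan extracted with 10% SDS for 18 h at 24 °C. IC50 in µg/mL.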

A short description of data set [13]: Selectivity index, ratio of IC50 for human macrophages to IC50 for antileishmanial activity against Leishmania chagasi intracellular amastigotes. Type of data set: functional. The procedure, abridged: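 Ratio of macrophage cytotoxicity IC50 (MTT, 48 h) to IC50 against L. chagasi intracellular amastigotes.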
Data set [14] in a line: Selectivity index, ratio of mouse peritoneal macrophages to Antitrypanosomal activity against Trypanosoma cruzi Y.
The test system of data set [15] is Leishmania chagasi. Put plainly: Induction of morphological changes in Leishmania chagasi promastigotes assessed as increase in vacuoles at 17 ug/ml after 3 hrs by electron microscopy. It is filed as functional, organism-based. The essentials:
(§2)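 Promastigotes (kept in M-199 with 10% calf serum and 0.25% hemin at 24 °C) incubated with compound at 17 µg/mL at 24 °C for 0, 1, 3, 5 or 7 h. Cells then processed for transmission electron microscopy and compared with an untreated control for ultrastructural changes.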

In data set [16] the test system is Leishmania chagasi. Put plainly: Induction of morphological changes in Leishmania chagasi promastigotes assessed as flagellar blebs at 17 ug/ml after 3 hrs by electron microscopy. It is filed as functional, organism-based. The procedure, abridged: as §2
Data set [17] relates to Macrophage. Put plainly: Induction of nitric oxide in BALB/c mouse peritoneal macrophages at 4 ug/mL after 24 hrs by griess assay. Type of data set: functional, cell-based. The procedure, abridged: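 Peritoneal macrophages incubated 24 h at 37 °C with compound at 4 µg/mL. LPS at 50 µg/mL served as the internal activation control. NO measured by Griess reaction, absorbance at 540 nm.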

The test system of data set [18] is Leishmania chagasi. As to the kind of experiment: Induction of morphological changes in Leishmania chagasi promastigotes assessed as nuclear destruction with chromatin decondensation at 17 ug/ml after 5 hrs by electron microscopy. It is filed as functional, organism-based. The procedure, abridged: as §2
Data set [19] has as its system Leishmania chagasi. Put plainly: Induction of morphological changes in Leishmania chagasi promastigotes assessed as nuclear membrane blebs at 17 ug/ml after 5 hrs by electron microscopy. Type of data set: functional, organism-based. The essentials:
as §2

In data set [20] the test system is Leishmania chagasi. As to the kind of experiment: Induction of morphological changes in Leishmania chagasi promastigotes assessed as cell membrane detachment at 17 ug/ml after 5 hrs by electron microscopy. It is filed as functional, organism-based. The procedure, abridged: as §2
Data set [21] relates to Leishmania chagasi. Put plainly: Induction of morphological changes in Leishmania chagasi promastigotes assessed as abnormal chromatin at 17 ug/ml after 3 hrs by electron microscopy. It is filed as functional, organism-based. The essentials: as §2
Data set [22] concerns Leishmania chagasi. Put plainly: Induction of morphological changes in Leishmania chagasi promastigotes assessed as mitochondrial swelling at 17 ug/ml after 3 hrs by electron microscopy. It is filed as functional, organism-based. The essentials:
as §2

[23] abbreviates: Homo sapiens, Macrophage, 48 h, read-out: IC50.
Setting [24] is: Leishmania chagasi, 48 h, read-out: IC50.

Converted amounts (≈) assume the structure as drawn. The source made the active and inactive calls. No cut-off for these calls is given here.

Regarding `CC/C=C/[C@H](CC)C[C@@]1(C)C[C@@H](CC)[C@@H](CC(=O)OC)OO1` [PLAKORTIN], the IC50 in data set [1] was 10.4 µg/mL (≈ 33.3 µM); in data set [2] it was 6 µg/mL (≈ 19.2 µM); in [3], more than 1 µM; in [4] it was more than 1 µM; in data set [5], 3 µg/mL (≈ 9.6 µM); in [6] it was 9.8 µg/mL (≈ 31.4 µM). Also, the figures for the IC50 in data set [7], in data set [8] and in [10] (setting [23]) were 13.3 µg/mL (≈ 42.6 µM), more than 10 µM and 4.7 µg/mL (≈ 15 µM), respectively. Also, the hemolysis at 2 h, 6.25 ug/ml in [9] amounted to 0%.

On to `CC/C=C/[C@H](CC)C[C@]1(C)C=C(CC)/C(=C/C(=O)OC)O1` [SPONGOSORITIN A], for which the IC50 in [1] is more than 25 µg/mL; in data set [11] (setting [24]) it was 3.1 µg/mL (≈ 10.6 µM); in data set [12], 25.7 µg/mL (≈ 87.9 µM); in data set [2], 2.5 µg/mL (≈ 8.55 µM); in data set [3] it was more than 10 µM; in data set [4], more than 10 µM. Also, the IC50 was more than 25 µg/mL in [5]; more than 25 µg/mL in data set [6]; more than 25 µg/mL in data set [7]; more than 10 µM in data set [8]; 29.8 µg/mL (≈ 102 µM) in data set [10] (setting [23]). Further, the figures for the Selectivity index in data set [13] and in [14] were 9.6 and 1.15, respectively. Also, the hemolysis at 2 h, 6.25 ug/ml in data set [9] stood at 1.8%.

Consider `CCCC[C@H](CC)C[C@]1(CC)C=C(CC)/C(=C\C(=O)OC)O1`, for which the IC50 in data set [1] is 6.5 µg/mL (≈ 21.1 µM); in data set [11] (setting [24]) it was 3.4 µg/mL (≈ 11 µM); in [12] it was 31.6 µg/mL (≈ 102 µM); in data set [2], 3.9 µg/mL (≈ 12.6 µM); in [3], more than 10 µM; in data set [4], more than 10 µM. For the same compound, the IC50 in data set [5] is 8 µg/mL (≈ 25.9 µM); in data set [6], 16.8 µg/mL (≈ 54.5 µM); in data set [7] it was 15.2 µg/mL (≈ 49.3 µM); in [8], more than 10 µM; in data set [10] (setting [23]) it was 31.6 µg/mL (≈ 102 µM). Moreover, the Selectivity index amounted to 9.2 in data set [13] and 1 in data set [14]. Further, in [9], the hemolysis at 2 h, 6.25 ug/ml turned out to be 0%.

`CC/C=C/[C@H](CC)C[C@]1(CC)C=C(CC)/C(=C/C(=O)OC)O1`: the concentration for half-maximal inhibition (IC50) is 9.6 µg/mL (≈ 31.3 µM) in [1]; 1.6 µg/mL (≈ 5.22 µM) in data set [11] (setting [24]); 16.5 µg/mL (≈ 53.8 µM) in data set [12]; 8.5 µg/mL (≈ 27.7 µM) in data set [2]; more than 10 µM in data set [3]; more than 10 µM in [4]. Besides, the IC50 was 7.2 µg/mL (≈ 23.5 µM) in data set [5]; 11.4 µg/mL (≈ 37.2 µM) in data set [6]; 8.6 µg/mL (≈ 28.1 µM) in data set [7]; more than 10 µM in [8]; 30.2 µg/mL (≈ 98.5 µM) in data set [10] (setting [23]). In addition, the Selectivity index is reported as 18.6 in data set [13] and 1.8 in data set [14]. In addition, the hemolysis at 2 h, 6.25 ug/ml in data set [9] is 7.24%.

Take MEGLUMINE ANTIMONATE: the IC50 in data set [11] is 21 µg/mL; in [10] (macrophage), more than 1000 µg/mL.

Turning to `N=C(N)c1ccc(OCCCCCOc2ccc(C(=N)N)cc2)cc1` [PENTAMIDINE], the IC50 in data set [2] came to 0.1 µg/mL (≈ 0.294 µM); in [10] (setting [23]), 8.7 µg/mL (≈ 25.6 µM).

As for `O=C(Cn1ccnc1[N+](=O)[O-])NCc1ccccc1` [BENZNIDAZOLE], in data set [12], inhibition was half-maximal at 36.3 µg/mL (≈ 139 µM) (IC50).

Take `CC/C=C/[C@H](CC)C/C(=C/[C@@]1(CC)C[C@H](CC)[C@H](CC(=O)O)OO1)CC` [PLAKORTIDE N]: the outcome in [15], in [16], in data set [18], in data set [19], in data set [20] and in data set [21] was Active. The outcome in data set [22] was Active. Further, the IC50 in data set [11] (setting [24]) is 0.5 µg/mL (≈ 1.36 µM); in data set [12], 2.3 µg/mL (≈ 6.27 µM); in [2], 1.9 µg/mL (≈ 5.18 µM); in data set [3], 0.93 µM; in [4] it was more than 10 µM; in [8] it was more than 10 µM. Moreover, the IC50 in data set [10] (setting [23]) was 16.6 µg/mL (≈ 45.3 µM). Also, the Selectivity index in [13] came out at 31.7; in data set [14] it was 7.1. Further, in data set [17], the result was inactive. In addition, the hemolysis at 2 h, 6.25 ug/ml in data set [9] amounted to 0%.

These data come from ChEMBL document CHEMBL1144707, “Antiparasitic, antineuroinflammatory, and cytotoxic polyketides from the marine sponge Plakortis angulospiculatus collected in Brazil” (J Nat Prod, 2008).
